ChEMBL document CHEMBL4406830, “Galloyl esters of trans-stilbenes are inhibitors of FASN with anticancer activity on non-small cell lung cancer cells” (Eur J Med Chem, 2019)
In brackets after ≈: the same amount, converted by molar mass. Activity calls are given as the source filed them. The calls are words filed in the database; no cut-off is given here.

Tests used:
NCI-H1299 = test: Antiproliferative activity against human NCI-H1299 cells expressing FASN assessed as reduction in cell viability after 72 hrs by MTS assay; assay type: functional, cell-based; conditions: NCI-H1299, 72 h
Outline: (§1)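 ATCC-sourced cells. H1299, H1650, H1703 and PC-9 were grown in RPMI 1640 with 10% FBS. A549 was grown in high-glucose DMEM with 10% FBS and 1 mM pyruvate. SAEC was grown in BEGM. Cells were seeded at 3 × 10^3 per well (H1650 3.5 × 10^3) and left to attach overnight. Serial dilutions from DMSO stocks were added, 0.1% DMSO final, for 72 h at 37 °C, 5% CO2. Medium was replaced, MTS added, and A490 read after 2 h. IC50 was taken from % viability versus log concentration, 3 experiments.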

NCI-H1650 = test: Antiproliferative activity against human NCI-H1650 cells expressing FASN assessed as reduction in cell viability after 72 hrs by MTS assay; assay type: functional, cell-based; conditions: NCI-H1650, 72 h; outline: as §1
NCI-H1703 [1] = test: Antiproliferative activity against human NCI-H1703 cells expressing FASN assessed as reduction in cell viability after 72 hrs by MTS assay; assay type: functional, cell-based; conditions: NCI-H1703, 72 h; outline: as §1
NCI-H1703 [2] = test: Antiproliferative activity against human NCI-H1703 cells expressing FASN assessed as growth inhibition at 25 uM after 72 hrs by MTS assay relative to control; assay type: functional; conditions: NCI-H1703, 72 h
Outline: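 H1703 cells were treated with a single 25 µM concentration for 72 h. Viability was measured by MTS at 490 nm, with 0.1% DMSO and media-only correction, relative to untreated control. Mean ± SD of n = 3 independent determinations, unpaired t test against control.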

[3] = molecular target: Fatty acid synthase (Homo sapiens) (UniProt P49327); test: Inhibition of FASN in human PC9 cells harboring FASN expression and EGFR delE746-A750 mutant assessed as disruption of AKT/FASN positive feedback loop by measuring decrease in FASN expression at 100 uM after 48 hrs by Western immunoblot based densitometric assay relative to control; assay type: cell-based
Sequence of Fatty acid synthase (Homo sapiens) (P49327 whole entry, looked up): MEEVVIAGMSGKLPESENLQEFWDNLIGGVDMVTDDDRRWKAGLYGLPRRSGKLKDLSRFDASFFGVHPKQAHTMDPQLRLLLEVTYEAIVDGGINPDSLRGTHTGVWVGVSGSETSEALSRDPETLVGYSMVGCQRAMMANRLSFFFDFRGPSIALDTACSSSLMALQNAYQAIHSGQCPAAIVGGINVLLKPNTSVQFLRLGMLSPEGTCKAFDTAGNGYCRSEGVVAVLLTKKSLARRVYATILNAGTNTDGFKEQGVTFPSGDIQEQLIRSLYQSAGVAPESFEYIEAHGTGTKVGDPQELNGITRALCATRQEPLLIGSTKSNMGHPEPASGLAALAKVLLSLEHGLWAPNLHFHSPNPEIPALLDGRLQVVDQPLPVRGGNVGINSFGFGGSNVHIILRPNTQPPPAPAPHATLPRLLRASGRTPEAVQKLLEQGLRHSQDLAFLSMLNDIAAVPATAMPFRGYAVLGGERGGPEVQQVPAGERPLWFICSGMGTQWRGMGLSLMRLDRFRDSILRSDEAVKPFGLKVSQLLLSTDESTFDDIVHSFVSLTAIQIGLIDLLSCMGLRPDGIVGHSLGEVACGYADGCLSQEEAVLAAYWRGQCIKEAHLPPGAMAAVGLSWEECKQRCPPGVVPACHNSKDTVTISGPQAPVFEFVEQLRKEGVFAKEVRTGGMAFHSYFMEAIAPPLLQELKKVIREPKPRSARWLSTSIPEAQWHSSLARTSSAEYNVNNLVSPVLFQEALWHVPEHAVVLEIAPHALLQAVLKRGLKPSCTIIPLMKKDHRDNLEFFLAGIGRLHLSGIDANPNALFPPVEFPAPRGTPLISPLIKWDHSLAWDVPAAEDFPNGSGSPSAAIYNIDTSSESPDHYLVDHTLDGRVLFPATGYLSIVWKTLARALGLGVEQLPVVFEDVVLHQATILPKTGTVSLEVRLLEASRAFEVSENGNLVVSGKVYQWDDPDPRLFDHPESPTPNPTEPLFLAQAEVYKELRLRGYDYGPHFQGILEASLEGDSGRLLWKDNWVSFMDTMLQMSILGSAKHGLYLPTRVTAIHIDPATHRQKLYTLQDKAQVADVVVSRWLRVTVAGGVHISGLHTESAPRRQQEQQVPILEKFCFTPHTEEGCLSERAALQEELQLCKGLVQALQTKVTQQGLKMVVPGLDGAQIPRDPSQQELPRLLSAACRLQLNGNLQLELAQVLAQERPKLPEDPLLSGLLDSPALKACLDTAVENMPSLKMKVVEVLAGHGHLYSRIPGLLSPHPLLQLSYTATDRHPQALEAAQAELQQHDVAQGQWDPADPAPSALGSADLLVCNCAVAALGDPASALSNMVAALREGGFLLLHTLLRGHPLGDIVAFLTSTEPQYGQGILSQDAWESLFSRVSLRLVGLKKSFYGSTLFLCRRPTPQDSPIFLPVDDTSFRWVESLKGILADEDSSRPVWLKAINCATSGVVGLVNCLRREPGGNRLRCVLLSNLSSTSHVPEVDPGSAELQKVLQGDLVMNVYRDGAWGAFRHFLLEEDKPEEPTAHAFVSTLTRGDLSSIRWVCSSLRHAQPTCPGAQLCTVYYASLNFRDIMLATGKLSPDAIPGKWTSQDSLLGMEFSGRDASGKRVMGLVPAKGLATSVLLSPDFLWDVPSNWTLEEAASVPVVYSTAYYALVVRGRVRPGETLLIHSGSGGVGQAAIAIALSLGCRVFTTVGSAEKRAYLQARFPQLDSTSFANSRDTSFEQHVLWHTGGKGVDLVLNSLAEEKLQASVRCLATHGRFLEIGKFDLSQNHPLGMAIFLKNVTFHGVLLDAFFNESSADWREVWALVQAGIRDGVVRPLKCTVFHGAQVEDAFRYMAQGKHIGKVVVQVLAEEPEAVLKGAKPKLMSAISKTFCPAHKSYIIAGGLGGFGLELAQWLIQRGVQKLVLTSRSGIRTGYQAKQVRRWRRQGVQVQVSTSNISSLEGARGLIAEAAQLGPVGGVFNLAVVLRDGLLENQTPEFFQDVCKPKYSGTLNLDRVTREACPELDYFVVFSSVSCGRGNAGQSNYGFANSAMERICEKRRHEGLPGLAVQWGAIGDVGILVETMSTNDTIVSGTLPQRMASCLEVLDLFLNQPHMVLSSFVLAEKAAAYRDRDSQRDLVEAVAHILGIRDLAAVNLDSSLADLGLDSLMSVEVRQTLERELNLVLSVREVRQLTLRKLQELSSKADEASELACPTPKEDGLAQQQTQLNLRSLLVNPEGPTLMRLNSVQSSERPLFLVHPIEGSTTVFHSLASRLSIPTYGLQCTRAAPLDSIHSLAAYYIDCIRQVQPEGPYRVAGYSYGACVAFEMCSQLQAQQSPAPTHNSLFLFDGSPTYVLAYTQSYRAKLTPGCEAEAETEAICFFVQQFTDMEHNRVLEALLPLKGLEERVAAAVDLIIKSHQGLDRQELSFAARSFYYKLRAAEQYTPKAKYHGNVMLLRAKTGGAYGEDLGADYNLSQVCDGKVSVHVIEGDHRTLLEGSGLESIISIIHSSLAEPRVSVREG
Outline: (§2)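 PC-9 or H1703 cells were seeded at 8 × 10^5 per 100 mm dish and treated for 48 h at 1 or 5 µM (or 5, 50 and 100 µM). RIPA lysates were BCA-quantified and run on 8% SDS-PAGE, then transferred to PVDF. Blots were probed for FASN, AKT, phospho-AKT S473 and GAPDH and detected by ECL. Bands were quantified by densitometry and normalised to vehicle control.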

PC-9 = test: Induction of apoptosis in human PC9 cells harboring FASN expression and EGFR delE746-A750 mutant assessed as cell death at 5 to 100 uM after 72 hrs by Annexin-V FITC/PI staining-based flow cytometry; assay type: functional
[4] = molecular target: Fatty acid synthase (Homo sapiens) (UniProt P49327); test: Inhibition of FASN in human PC9 cells harboring FASN expression and EGFR delE746-A750 mutant assessed as disruption of AKT/FASN positive feedback loop by measuring reduction in phosphorylated AKT expression at 50 uM after 48 hrs by Western immunoblot based densitometric assay relative to control; assay type: cell-based; outline: as §2
[5] = molecular target: Fatty acid synthase (Homo sapiens) (UniProt P49327); test: Inhibition of FASN in human PC9 cells harboring FASN expression and EGFR delE746-A750 mutant assessed as disruption of AKT/FASN positive feedback loop by measuring reduction in AKT expression at 5 uM after 48 hrs by Western immunoblot based densitometric assay relative to control; assay type: cell-based; outline: as §2
[6] = molecular target: Fatty acid synthase (Homo sapiens) (UniProt P49327); test: Inhibition of FASN in human PC9 cells harboring FASN expression and EGFR delE746-A750 mutant assessed as disruption of AKT/FASN positive feedback loop by measuring reduction in AKT expression at 50 uM after 48 hrs by Western immunoblot based densitometric assay relative to control; assay type: cell-based; outline: as §2
NCI-H1703 [7] = test: Induction of apoptosis in human NCI-H1703 cells expressing FASN assessed as cell death at 5 to 100 uM after 72 hrs by Annexin-V FITC staining/PI-based flow cytometry; assay type: functional
[8] = molecular target: Fatty acid synthase (Homo sapiens) (UniProt P49327); test: Inhibition of FASN in human NCI-H1703 cells expressing FASN assessed as disruption of AKT/FASN positive feedback loop by measuring decrease in AKT expression at 50 uM after 48 hrs by Western immunoblot based densitometric assay relative to control; assay type: cell-based; outline: as §2
[9] = molecular target: Fatty acid synthase (Homo sapiens) (UniProt P49327); test: Inhibition of FASN in human NCI-H1703 cells expressing FASN assessed as disruption of AKT/FASN positive feedback loop by measuring decrease in AKT expression at 5 uM after 48 hrs by Western immunoblot based densitometric assay relative to control; assay type: cell-based; outline: as §2
[10] = molecular target: Fatty acid synthase (Homo sapiens) (UniProt P49327); test: Inhibition of FASN in human PC9 cells harboring FASN expression and EGFR delE746-A750 mutant assessed as disruption of AKT/FASN positive feedback loop by measuring decrease in FASN expression at 50 uM after 48 hrs by Western immunoblot based densitometric assay relative to control; assay type: cell-based; outline: as §2
[11] = molecular target: Fatty acid synthase (Homo sapiens) (UniProt P49327); test: Inhibition of FASN in human PC9 cells harboring FASN expression and EGFR delE746-A750 mutant assessed as disruption of AKT/FASN positive feedback loop by measuring reduction in AKT expression at 100 uM after 48 hrs by Western immunoblot based densitometric assay relative to control; assay type: cell-based; outline: as §2
[12] = molecular target: Fatty acid synthase (Homo sapiens) (UniProt P49327); test: Inhibition of FASN in human PC9 cells harboring FASN expression and EGFR delE746-A750 mutant assessed as disruption of AKT/FASN positive feedback loop by measuring decrease in FASN expression at 5 uM after 48 hrs by Western immunoblot based densitometric assay relative to control; assay type: cell-based; outline: as §2
[13] = molecular target: Fatty acid synthase (Homo sapiens) (UniProt P49327); test: Inhibition of FASN in human NCI-H1703 cells expressing FASN assessed as disruption of AKT/FASN positive feedback loop by measuring decrease in AKT expression at 100 uM after 48 hrs by Western immunoblot based densitometric assay relative to control; assay type: cell-based; outline: as §2
[14] = molecular target: Fatty acid synthase (Homo sapiens) (UniProt P49327); test: Inhibition of FASN in human NCI-H1703 cells expressing FASN assessed as disruption of AKT/FASN positive feedback loop by measuring decrease in phosphorylated AKT expression at 5 uM after 48 hrs by Western immunoblot based densitometric assay relative to control; assay type: cell-based; outline: as §2
[15] = molecular target: Fatty acid synthase (Homo sapiens) (UniProt P49327); test: Inhibition of FASN in human NCI-H1703 cells expressing FASN assessed as disruption of AKT/FASN positive feedback loop by measuring decrease in phosphorylated AKT expression at 100 uM after 48 hrs by Western immunoblot based densitometric assay relative to control; assay type: cell-based; outline: as §2
[16] = molecular target: Fatty acid synthase (Homo sapiens) (UniProt P49327); test: Inhibition of FASN in human PC9 cells harboring FASN expression and EGFR delE746-A750 mutant assessed as disruption of AKT/FASN positive feedback loop by measuring reduction in phosphorylated AKT expression at 100 uM after 48 hrs by Western immunoblot based densitometric assay relative to control; assay type: cell-based; outline: as §2
[17] = molecular target: Fatty acid synthase (Homo sapiens) (UniProt P49327); test: Inhibition of FASN in human NCI-H1703 cells expressing FASN assessed as disruption of AKT/FASN positive feedback loop by measuring decrease in phosphorylated AKT expression at 50 uM after 48 hrs by Western immunoblot based densitometric assay relative to control; assay type: cell-based; outline: as §2
[18] = molecular target: Fatty acid synthase (Homo sapiens) (UniProt P49327); test: Inhibition of FASN in human NCI-H1703 cells expressing FASN assessed as disruption of AKT/FASN positive feedback loop by measuring decrease in FASN expression at 5 uM after 48 hrs by Western immunoblot based densitometric assay relative to control; assay type: cell-based; outline: as §2
[19] = molecular target: Fatty acid synthase (Homo sapiens) (UniProt P49327); test: Inhibition of full length human FASN transfected in HeLa cell lysates at 10 uM using acetyl Co-A/malonyl Co-A as substrate preincubated with enzyme for 2 hrs followed by substrate addition measured after 10 mins in presence of NADPH by microplate reader analysis; assay type: subcellular; conditions: Lysate
Outline: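 Human FASN was made by in vitro translation from a FASN plasmid. Lysate was diluted 3:7 in 100 mM potassium phosphate, pH 6.5, 1 mM EDTA. It was preincubated with compound (10 µM final) for 2 h at 37 °C. Buffer containing acetyl-CoA (55 µM) and NADPH (330 µM) was added, then the reaction was started with malonyl-CoA (500 µM stock). A340 was read at 0 and 10 min; triplicates.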

[20] = molecular target: Fatty acid synthase (Homo sapiens) (UniProt P49327); test: Inhibition of FASN in human NCI-H1703 cells expressing FASN assessed as disruption of AKT/FASN positive feedback loop by measuring decrease in FASN expression at 50 uM after 48 hrs by Western immunoblot based densitometric assay relative to control; assay type: cell-based; outline: as §2
[21] = molecular target: Fatty acid synthase (Homo sapiens) (UniProt P49327); test: Inhibition of FASN in human NCI-H1703 cells expressing FASN assessed as disruption of AKT/FASN positive feedback loop by measuring decrease in FASN expression at 100 uM after 48 hrs by Western immunoblot based densitometric assay relative to control; assay type: cell-based; outline: as §2
[22] = molecular target: Fatty acid synthase (Homo sapiens) (UniProt P49327); test: Inhibition of FASN in human PC9 cells harboring FASN expression and EGFR delE746-A750 mutant assessed as disruption of AKT/FASN positive feedback loop by measuring reduction in phosphorylated AKT expression at 5 uM after 48 hrs by Western immunoblot based densitometric assay relative to control; assay type: cell-based; outline: as §2
[23] = Kinetic solubility of the compound in universal buffer at pH 7.4 measured at 25 degC after 24 hrs by UV/Visible spectroscopic analysis; assay type: physicochemical; conditions: read-out: Kinetic_solubility

O=C(Oc1ccc(Cc2ccc(OC(=O)c3cc(O)c(O)c(O)c3)cc2)cc1)c1cc(O)c(O)c(O)c1
IC50 (NCI-H1299): 8.6 µM
IC50 (NCI-H1650): 49.7 µM
IC50 (NCI-H1703 [1]): 6.2 µM
inhibition at 25 µM (NCI-H1703 [2]): > 50%

O=C(Oc1ccc(-c2cccc3ccccc23)cc1)c1cc(O)c(O)c(O)c1
inhibition at 25 µM (NCI-H1703 [2]): < 50%

O=C(Oc1cccc(/C=C/c2ccccc2)c1)c1cc(O)c(O)c(O)c1
inhibition at 25 µM (NCI-H1703 [2]): < 50%

COc1cc(C(=O)Oc2ccc(/C=C/c3ccccc3)cc2)cc(OC)c1OC
inhibition at 25 µM (NCI-H1703 [2]): < 50%

O=C(Oc1ccc(/C=C/c2cccc(OC(=O)c3ccc(O)cc3)c2)cc1)c1ccc(O)cc1
IC50 (NCI-H1299): 37.2 µM
IC50 (NCI-H1650): 40.2 µM
IC50 (NCI-H1703 [1]): 17.2 µM
inhibition at 25 µM (NCI-H1703 [2]): > 50%

COc1cc(C(=O)Oc2ccc(/C=C/c3cccc(OC(=O)c4cc(OC)c(OC)c(OC)c4)c3)cc2)cc(OC)c1OC
Ratio [3]: 1.04
Activity (PC-9): inactive
Ratio [4]: 0.95
Ratio [5]: 0.99
Ratio [6]: 1.01
Activity (NCI-H1703 [7]): inactive
Ratio [8]: 0.99
Ratio [9]: 1.09
Ratio [10]: 1.01
Ratio [11]: 0.98
Ratio [12]: 0.99
Ratio [13]: 1
Ratio [14]: 0.97
Ratio [15]: 0.73
Ratio [16]: 0.88
Ratio [17]: 0.82
Ratio [18]: 1.05
inhibition [19]: inactive
inhibition at 25 µM (NCI-H1703 [2]): < 50%
Ratio [20]: 1.12
Ratio [21]: 1.05
Ratio [22]: 1.02

O=C(Oc1ccc(/C=C/c2cccc(OC(=O)c3ccc(O)c(O)c3)c2)cc1)c1ccc(O)c(O)c1
IC50 (NCI-H1299): 11 µM
IC50 (NCI-H1650): 14.1 µM
IC50 (NCI-H1703 [1]): 8.9 µM
inhibition at 25 µM (NCI-H1703 [2]): > 50%

COc1cc(C(=O)Oc2ccc(Cc3ccc(OC(=O)c4cc(OC)c(OC)c(OC)c4)cc3)cc2)cc(OC)c1OC
inhibition at 25 µM (NCI-H1703 [2]): < 50%

O=C(Oc1ccc(-c2ccc(OC(=O)c3cc(O)c(O)c(O)c3)cc2)cc1)c1cc(O)c(O)c(O)c1
IC50 (NCI-H1299): 4.2 µM
IC50 (NCI-H1650): 7.4 µM
IC50 (NCI-H1703 [1]): 5.8 µM
solubility kinetic at 24 h [23]: 0.4 µM (≈ 0.196 µg/mL)

O=C(Oc1ccccc1Cc1ccccc1OC(=O)c1cc(O)c(O)c(O)c1)c1cc(O)c(O)c(O)c1
IC50 (NCI-H1299): 25.9 µM
IC50 (NCI-H1650): 122 µM
IC50 (NCI-H1703 [1]): 39.3 µM
inhibition at 25 µM (NCI-H1703 [2]): > 50%

O=C(Oc1cccc2c1CCCC2OC(=O)c1cc(O)c(O)c(O)c1)c1cc(O)c(O)c(O)c1 (centres undefined)
IC50 (NCI-H1299): 10.2 µM
IC50 (NCI-H1650): 36 µM
IC50 (NCI-H1703 [1]): 6.5 µM
inhibition at 25 µM (NCI-H1703 [2]): > 50%

O=C(Oc1ccc(/C=C/c2ccccc2)cc1)c1cc(O)c(O)c(O)c1
IC50 (NCI-H1299): 8.5 µM
IC50 (NCI-H1650): 16 µM
IC50 (NCI-H1703 [1]): 11.2 µM
inhibition at 25 µM (NCI-H1703 [2]): > 50%
